The source made the active and inactive calls. The calls are words filed in the database; no cut-off is given here.
Experiments:
[1] = molecular target: Tyrosine-protein kinase ABL1 (Homo sapiens, UniProt P00519); test: Inhibition of ABL (unknown origin)
[2] = molecular target: T1, Cyclin-dependent kinase 4/cyclin D1 (Homo sapiens) (UniProt P11802+P24385); test: Inhibition of recombinant CDK4/cyclinD1 in human MDA-MB-231 cells assessed as inhibition of retinoblastoma phosphorylation at Ser780 at 0.5 to 5 uM after 24 hrs by Western blotting analysis; format: cell-based
Summary of the method: (§1)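 Breast carcinoma cells were given increasing concentrations for 24 h. Total lysates (100 μg, 10% SDS-PAGE) were immunoblotted with antibodies against Ser780-phosphorylated and non-phosphorylated RB. Bands were read on an infrared scanning system.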

[3] = molecular target: T1, Cyclin-dependent kinase 4/cyclin D1 (Homo sapiens); test: Inhibition of recombinant CDK4/cyclinD1 in human MCF7 cells assessed as inhibition of retinoblastoma phosphorylation at Ser780 at 0.5 to 5 uM after 24 hrs by Western blotting analysis; format: cell-based; summary of the method: as §1
[4] = Cytotoxicity against human BT20 cells after 96 hrs by Cell-Titer Blue assay; format: functional; conditions: BT-20, 96 h
2008 = test: Cytotoxicity against human 2008 cells after 96 hrs by Cell-Titer Blue assay; format: functional; conditions: Homo sapiens, 2008, 96 h
Mus musculus [5] = test: Toxicity in NCR nude mouse xenografted with human MDA-MB-231 cells assessed as weight loss at 50 mg/kg, ip […] administered on alternative days measured every 2 days up to 21 days; format: organism-based; parameters: dose 50 mg/kg, route intraperitoneal; conditions: in vivo
Summary of the method: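 MDA-MB-231 cells orthotopically implanted into mammary fat pads of 6–8 week old female nude mice (n=11 per group). Dosing began when average tumour volume reached 100 mm3. Lactate salt in PBS or vehicle was given intraperitoneally every other day (Q2D). Tumour volumes and body weights were recorded every 2 days over 21 days; mean ± SEM.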

[6] = Cytotoxicity against human HFL cells after 96 hrs by Cell-Titer Blue assay; format: cell-based
HeLa = test: Cytotoxicity against human HeLa cells after 96 hrs by Cell-Titer Blue assay; format: functional
[7] = molecular target: Macrophage colony-stimulating factor 1 receptor (Homo sapiens, UniProt P07333); test: Inhibition of FMS (unknown origin)
Chain of Macrophage colony-stimulating factor 1 receptor (P07333 whole entry): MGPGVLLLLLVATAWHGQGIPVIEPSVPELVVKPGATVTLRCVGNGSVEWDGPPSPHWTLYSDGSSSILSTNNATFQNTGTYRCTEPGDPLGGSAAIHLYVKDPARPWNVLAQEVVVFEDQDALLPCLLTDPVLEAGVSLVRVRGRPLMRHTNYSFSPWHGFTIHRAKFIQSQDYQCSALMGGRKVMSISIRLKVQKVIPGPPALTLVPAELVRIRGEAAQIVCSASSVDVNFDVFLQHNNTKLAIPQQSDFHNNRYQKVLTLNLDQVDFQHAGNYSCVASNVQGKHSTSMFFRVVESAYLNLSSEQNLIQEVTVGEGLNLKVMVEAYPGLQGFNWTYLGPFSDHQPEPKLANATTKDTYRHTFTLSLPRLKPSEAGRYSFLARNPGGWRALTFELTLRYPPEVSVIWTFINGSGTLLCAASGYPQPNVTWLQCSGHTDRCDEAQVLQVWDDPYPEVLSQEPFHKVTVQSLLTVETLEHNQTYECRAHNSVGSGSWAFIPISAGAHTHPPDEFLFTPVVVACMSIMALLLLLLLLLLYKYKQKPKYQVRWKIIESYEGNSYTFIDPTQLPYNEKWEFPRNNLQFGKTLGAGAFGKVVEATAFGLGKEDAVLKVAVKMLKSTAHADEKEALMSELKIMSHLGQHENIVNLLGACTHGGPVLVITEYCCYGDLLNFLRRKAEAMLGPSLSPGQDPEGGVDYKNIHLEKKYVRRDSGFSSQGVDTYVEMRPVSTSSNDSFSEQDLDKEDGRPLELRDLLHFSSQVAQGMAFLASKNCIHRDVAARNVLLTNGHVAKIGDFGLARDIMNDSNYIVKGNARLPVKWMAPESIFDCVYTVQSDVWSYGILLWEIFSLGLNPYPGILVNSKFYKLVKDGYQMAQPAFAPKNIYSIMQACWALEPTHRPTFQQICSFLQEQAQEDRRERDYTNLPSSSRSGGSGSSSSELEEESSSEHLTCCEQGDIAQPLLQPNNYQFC

COLO 205 = test: Cytotoxicity against human COLO205 cells after 96 hrs by Cell-Titer Blue assay; format: functional; conditions: COLO 205, 96 h
MDA-MB-231 [8] = test: Inhibition of PI3K in human MDA-MB-231 cells assessed as inhibition of Akt phosphorylation at Ser473 at 0.1 to 10 uM after 24 hrs by Western blotting analysis; format: cell-based
Summary of the method: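 Total lysates (100 μg) were run on 10% SDS-PAGE and immunoblotted for Ser473-phosphorylated and total AKT, with GAPDH as loading control. Detection used infrared-dye secondary antibodies.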

[9] = molecular target: Receptor-type tyrosine-protein kinase FLT3 (Homo sapiens, UniProt P36888); test: Inhibition of FLT3 (unknown origin)
Chain of Receptor-type tyrosine-protein kinase FLT3 (P36888 whole entry): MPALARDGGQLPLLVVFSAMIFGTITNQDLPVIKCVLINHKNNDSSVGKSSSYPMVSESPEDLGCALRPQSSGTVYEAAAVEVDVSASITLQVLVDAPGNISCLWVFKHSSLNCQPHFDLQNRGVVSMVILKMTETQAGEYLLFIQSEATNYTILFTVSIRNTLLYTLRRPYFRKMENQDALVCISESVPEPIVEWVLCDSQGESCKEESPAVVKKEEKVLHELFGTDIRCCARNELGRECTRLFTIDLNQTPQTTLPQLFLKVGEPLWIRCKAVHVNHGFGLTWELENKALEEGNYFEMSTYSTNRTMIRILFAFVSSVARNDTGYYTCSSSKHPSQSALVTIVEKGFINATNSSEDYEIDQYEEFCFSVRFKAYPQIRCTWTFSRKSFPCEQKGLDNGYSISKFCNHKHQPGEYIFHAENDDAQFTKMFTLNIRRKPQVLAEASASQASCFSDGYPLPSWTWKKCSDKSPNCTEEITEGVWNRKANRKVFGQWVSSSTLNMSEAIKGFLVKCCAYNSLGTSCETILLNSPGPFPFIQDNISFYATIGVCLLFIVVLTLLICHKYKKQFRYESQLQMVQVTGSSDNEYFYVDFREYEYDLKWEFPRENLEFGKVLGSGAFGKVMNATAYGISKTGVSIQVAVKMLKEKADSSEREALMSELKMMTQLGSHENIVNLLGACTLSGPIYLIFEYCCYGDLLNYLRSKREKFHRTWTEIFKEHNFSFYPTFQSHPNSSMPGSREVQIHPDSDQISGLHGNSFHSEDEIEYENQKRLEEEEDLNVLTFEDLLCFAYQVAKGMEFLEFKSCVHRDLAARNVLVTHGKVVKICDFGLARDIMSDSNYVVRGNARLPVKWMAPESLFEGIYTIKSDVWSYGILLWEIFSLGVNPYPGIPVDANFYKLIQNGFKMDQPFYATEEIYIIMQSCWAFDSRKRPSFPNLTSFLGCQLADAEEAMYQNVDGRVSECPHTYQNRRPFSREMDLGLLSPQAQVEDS

[10] = Cytotoxicity against human HCC1428 cells after 96 hrs by Cell-Titer Blue assay; format: functional; conditions: HCC1428, 96 h
[11] = Cytotoxicity against human SNU475 cells after 96 hrs by Cell-Titer Blue assay; format: functional; conditions: SNU-475, 96 h
[12] = molecular target: Cyclin-dependent kinase 4/cyclin D1 (Homo sapiens, UniProt P11802); test: Inhibition of CDK4/cyclinD1 (unknown origin); format: protein-complex assay
Chain of Cyclin-dependent kinase 4/cyclin D1 (P11802 whole entry): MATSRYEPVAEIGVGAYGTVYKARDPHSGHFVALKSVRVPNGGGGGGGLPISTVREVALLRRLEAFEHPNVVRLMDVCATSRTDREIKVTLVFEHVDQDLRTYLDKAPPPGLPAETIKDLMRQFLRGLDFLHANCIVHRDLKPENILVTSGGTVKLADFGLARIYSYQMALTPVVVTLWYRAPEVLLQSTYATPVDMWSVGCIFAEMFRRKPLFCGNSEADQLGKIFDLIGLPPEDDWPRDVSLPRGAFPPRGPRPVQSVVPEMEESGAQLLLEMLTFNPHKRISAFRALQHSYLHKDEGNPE
Chain of Cyclin-dependent kinase 4/cyclin D1 (P24385 whole entry, further chain): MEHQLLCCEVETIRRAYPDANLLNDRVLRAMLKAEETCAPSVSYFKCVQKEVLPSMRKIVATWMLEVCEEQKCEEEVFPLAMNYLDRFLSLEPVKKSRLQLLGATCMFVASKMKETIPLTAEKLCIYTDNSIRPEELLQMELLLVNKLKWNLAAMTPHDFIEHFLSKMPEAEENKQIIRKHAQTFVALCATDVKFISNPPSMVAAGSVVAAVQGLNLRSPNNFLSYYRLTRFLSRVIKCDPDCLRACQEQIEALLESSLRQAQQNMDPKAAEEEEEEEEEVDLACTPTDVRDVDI

MDA-MB-231 [13] = test: Cell cycle arrest in human MDA-MB-231 cells assessed as accumulation at sub-G1 phase at 0.5 to 1 uM after 48 hrs by propidium iodide staining-based flow cytometric analysis; format: functional
[14] = Cytotoxicity against human SNU398 cells after 96 hrs by Cell-Titer Blue assay; format: functional; conditions: SNU-398, 96 h
MCF7 [15] = test: Cell cycle arrest in human MCF7 cells assessed as accumulation at sub-G1 phase at 0.5 to 1 uM after 48 hrs by propidium iodide staining-based flow cytometric analysis; format: functional
[16] = Cytotoxicity against human SNU5 cells after 96 hrs by Cell-Titer Blue assay; format: functional; conditions: SNU-5, 96 h
[17] = molecular target: Fibroblast growth factor receptor 1 (Homo sapiens, UniProt P11362); test: Inhibition of FGFR1 (unknown origin)
Chain of Fibroblast growth factor receptor 1 (P11362 whole entry): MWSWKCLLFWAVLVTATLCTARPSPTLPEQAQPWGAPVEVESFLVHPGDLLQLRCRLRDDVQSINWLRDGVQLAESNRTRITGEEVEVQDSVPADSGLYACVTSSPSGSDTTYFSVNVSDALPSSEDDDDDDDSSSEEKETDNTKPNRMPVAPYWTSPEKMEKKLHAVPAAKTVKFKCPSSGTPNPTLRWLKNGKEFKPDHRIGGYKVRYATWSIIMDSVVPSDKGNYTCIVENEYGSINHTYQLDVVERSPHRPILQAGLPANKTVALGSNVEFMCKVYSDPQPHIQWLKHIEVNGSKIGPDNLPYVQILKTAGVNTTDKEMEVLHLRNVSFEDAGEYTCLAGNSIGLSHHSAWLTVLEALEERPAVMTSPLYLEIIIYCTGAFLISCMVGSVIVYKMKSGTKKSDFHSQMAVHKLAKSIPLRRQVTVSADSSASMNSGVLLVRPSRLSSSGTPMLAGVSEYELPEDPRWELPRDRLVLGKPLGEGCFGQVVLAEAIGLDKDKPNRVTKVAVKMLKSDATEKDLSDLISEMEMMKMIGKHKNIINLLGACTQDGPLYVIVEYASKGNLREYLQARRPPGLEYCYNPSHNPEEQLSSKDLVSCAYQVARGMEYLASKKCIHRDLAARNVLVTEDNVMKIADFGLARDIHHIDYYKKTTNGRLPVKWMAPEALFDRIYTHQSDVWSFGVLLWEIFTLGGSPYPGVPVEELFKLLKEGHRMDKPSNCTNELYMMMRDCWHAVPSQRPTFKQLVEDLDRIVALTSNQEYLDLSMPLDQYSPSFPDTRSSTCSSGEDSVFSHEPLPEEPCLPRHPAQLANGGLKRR

K562 = test: Cytotoxicity against human K562 cells after 96 hrs by Cell-Titer Blue assay; format: functional, cell-based; conditions: K562, 96 h
A549 = test: Cytotoxicity against human A549 cells after 96 hrs by Cell-Titer Blue assay; format: functional; conditions: A549, 96 h
MDA-MB-468 = test: Cytotoxicity against human MDA-MB-468 cells after 96 hrs by Cell-Titer Blue assay; format: functional; conditions: MDA-MB-468, 96 h
[18] = Cytotoxicity against human U266 cells after 96 hrs by Cell-Titer Blue assay; format: functional; conditions: U-266, 96 h
SW480 = test: Cytotoxicity against human SW480 cells after 96 hrs by Cell-Titer Blue assay; format: functional; conditions: SW480, 96 h
[19] = Cytotoxicity against human DLD1 cells after 96 hrs by Cell-Titer Blue assay; format: functional; conditions: DLD-1, 96 h
MCF7 [20] = test: Cell cycle arrest in human MCF7 cells assessed as accumulation at G1 phase at 0.5 to 1 uM after 24 hrs by propidium iodide staining-based flow cytometric analysis; format: functional
Summary of the method: (§2)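 Cells plated at 1.0 × 10^6 per dish, then treated 24 h later with increasing concentrations for 24 h. Floating and adherent cells were pooled, PBS-washed and fixed in ice-cold 70% ethanol for at least 24 h. They were then stained with propidium iodide plus RNase A for 30 min at 37 °C. Percentage of cells in each phase was read by flow cytometry.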

HCT-15 = test: Cytotoxicity against human HCT15 cells after 96 hrs by Cell-Titer Blue assay; format: functional; conditions: HCT-15, 96 h
[21] = Cytotoxicity against human Capan1 cells after 96 hrs by Cell-Titer Blue assay; format: functional; conditions: CAPAN-1, 96 h
NCI-N87 = test: Cytotoxicity against human NCI-N87 cells after 96 hrs by Cell-Titer Blue assay; format: functional; conditions: NCI-N87, 96 h
MDA-MB-231 [22] = test: Induction of apoptosis in human MDA-MB-231 cells assessed as PARP cleavage at 1 to 10 uM after 24 hrs by Western blotting analysis; format: functional, cell-based
DU-145 = test: Cytotoxicity against human DU145 cells after 96 hrs by Cell-Titer Blue assay; format: functional, cell-based; conditions: DU-145, 96 h
MDA-MB-157 = test: Cytotoxicity against human MDA-MB-157 cells after 96 hrs by Cell-Titer Blue assay; format: functional; conditions: MDA-MB-157, 96 h
[23] = molecular target: Tyrosine-protein kinase Fyn (Homo sapiens, UniProt P06241); test: Inhibition of FYN (unknown origin)
Chain of Tyrosine-protein kinase Fyn (P06241 whole entry): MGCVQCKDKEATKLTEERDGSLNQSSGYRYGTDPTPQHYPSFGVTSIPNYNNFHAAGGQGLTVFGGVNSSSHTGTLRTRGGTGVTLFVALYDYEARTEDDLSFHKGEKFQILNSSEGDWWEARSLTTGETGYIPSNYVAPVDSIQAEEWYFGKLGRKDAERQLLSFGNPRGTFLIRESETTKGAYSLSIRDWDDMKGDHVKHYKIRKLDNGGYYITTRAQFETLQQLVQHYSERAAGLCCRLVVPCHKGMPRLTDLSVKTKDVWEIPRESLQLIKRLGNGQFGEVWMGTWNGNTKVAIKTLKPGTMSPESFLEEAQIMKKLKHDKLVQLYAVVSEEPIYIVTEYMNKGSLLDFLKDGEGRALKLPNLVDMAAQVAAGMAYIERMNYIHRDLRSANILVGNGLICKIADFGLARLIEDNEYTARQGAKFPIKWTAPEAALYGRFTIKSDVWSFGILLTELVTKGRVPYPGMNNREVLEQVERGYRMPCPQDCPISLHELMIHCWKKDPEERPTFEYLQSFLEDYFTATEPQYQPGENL

[24] = Cytotoxicity against human GRANTA-519 cells after 96 hrs by Cell-Titer Blue assay; format: functional; conditions: Granta-519, 96 h
MDA-MB-231 [25] = test: Induction of apoptosis in human MDA-MB-231 cells assessed as PARP cleavage after 24 hrs by Western blotting analysis; format: functional, cell-based
Mus musculus [26] = test: Toxicity in CD-1 mouse xenografted with human MDA-MB-231 cells assessed as weight loss at 100 to 200 mg/kg, ip measured for 7 days; format: organism-based; parameters: dose 100-200 mg/kg, route intraperitoneal; conditions: in vivo, 168 h
MDA-MB-231 [27] = test: Cell cycle arrest in human MDA-MB-231 cells assessed as accumulation at G1 phase at 0.5 to 1 uM after 24 hrs by propidium iodide staining-based flow cytometric analysis; format: functional; summary of the method: as §2

Chain of Tyrosine-protein kinase ABL1 (P00519 whole entry): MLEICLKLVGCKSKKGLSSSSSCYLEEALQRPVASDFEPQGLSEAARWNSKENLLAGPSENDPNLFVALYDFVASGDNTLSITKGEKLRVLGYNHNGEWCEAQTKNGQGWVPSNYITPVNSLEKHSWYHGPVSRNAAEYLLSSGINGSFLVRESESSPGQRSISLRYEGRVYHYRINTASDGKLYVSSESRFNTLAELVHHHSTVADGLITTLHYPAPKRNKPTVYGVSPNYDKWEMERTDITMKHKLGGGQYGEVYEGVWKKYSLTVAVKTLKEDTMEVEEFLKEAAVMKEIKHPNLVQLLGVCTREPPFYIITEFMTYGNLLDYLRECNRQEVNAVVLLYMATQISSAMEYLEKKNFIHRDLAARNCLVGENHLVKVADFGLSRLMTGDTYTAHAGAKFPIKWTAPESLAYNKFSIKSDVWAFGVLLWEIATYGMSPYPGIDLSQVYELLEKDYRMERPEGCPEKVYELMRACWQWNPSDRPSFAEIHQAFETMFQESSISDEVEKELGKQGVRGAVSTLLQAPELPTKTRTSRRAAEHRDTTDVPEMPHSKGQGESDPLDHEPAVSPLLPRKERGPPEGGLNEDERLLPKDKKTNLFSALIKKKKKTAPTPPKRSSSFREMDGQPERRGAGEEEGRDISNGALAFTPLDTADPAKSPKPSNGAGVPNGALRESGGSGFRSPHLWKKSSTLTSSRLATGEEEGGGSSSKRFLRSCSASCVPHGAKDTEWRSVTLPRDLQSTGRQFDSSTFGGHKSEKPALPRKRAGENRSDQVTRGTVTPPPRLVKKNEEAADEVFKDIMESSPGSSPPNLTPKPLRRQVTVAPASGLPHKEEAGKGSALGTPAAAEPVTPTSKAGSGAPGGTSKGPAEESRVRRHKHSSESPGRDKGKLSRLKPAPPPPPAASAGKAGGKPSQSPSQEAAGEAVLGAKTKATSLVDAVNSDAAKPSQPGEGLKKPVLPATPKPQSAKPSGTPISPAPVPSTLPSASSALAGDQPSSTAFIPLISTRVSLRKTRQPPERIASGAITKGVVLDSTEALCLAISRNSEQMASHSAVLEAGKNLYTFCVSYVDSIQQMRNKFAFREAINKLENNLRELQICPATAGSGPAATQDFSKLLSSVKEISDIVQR

With `CN1CCN(c2ccc(Nc3ncc4cc(C#N)c(=O)n(C5CCCC5)c4n3)cc2)CC1` [NARAZACICLIB] the IC50 [1] was 53.3 nM, the inhibition [2] was “Active” and the inhibition [3] was “Active”. For the same compound, the GI50 [4] was 100 nM, the GI50 2008 was 1500 nM and the Activity (Mus musculus [5]) was “Non-toxic”. The GI50 at 96 h [6] was 5000 nM, the GI50 (HeLa) was 750 nM and the IC50 [7] was 10 nM. The GI50 (COLO 205) was 100 nM, the inhibition (MDA-MB-231 [8]) was “Active” and the IC50 [9] was 12.2 nM. It also gave a GI50 [10] of 300 nM, a GI50 [11] of 300 nM and an IC50 [12] of 3.8 nM. For the same compound, the Activity (MDA-MB-231 [13]) was “Active”, the GI50 [14] was 200 nM and the Activity (MCF7 [15]) was “Active”. For the same compound, the GI50 [16] was 100 nM, the IC50 [17] was 26 nM and the GI50 (K562) was 100 nM. For the same compound, the IC50 (K562) was 50 nM, the GI50 (A549) was 200 nM and the GI50 (MDA-MB-468) was 2000 nM. For the same compound, the GI50 [18] was 200 nM, the GI50 (SW480) was 90 nM and the GI50 [19] was 100 nM. The Activity (MCF7 [20]) was “Active”, the GI50 (HCT-15) was 300 nM and the GI50 [21] was 500 nM. For the same compound, the GI50 (NCI-N87) was 900 nM, the Activity (MDA-MB-231 [22]) was “Active” and the GI50 (DU-145) was 50 nM. The GI50 (MDA-MB-157) was 1000 nM, the IC50 [23] was 11.1 nM and the GI50 [24] was 25 nM. The Activity (MDA-MB-231 [25]) was “Dose-dependent effect”, the Activity (Mus musculus [26]) was “Non-toxic” and the Activity (MDA-MB-231 [27]) was “Active”.
